Assay results from the EternaBench riboswitch data.

Tests used:
MS2 coat protein [1] = experiment: apparent Kd, MS2 coat protein; higher = weaker binding; RNA-MaP array; tryptophan 2.4 mM where present
Outline: (§1)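 On Illumina sequencing-chip clusters, designs were transcribed by stalled E. coli RNA polymerase and titrated with SNAP-549-labelled MS2 coat protein (0.7 or 1.5 nM, doubling to 3 µM), without and then with constant ligand, in 100 mM Tris-HCl pH 7.5, 80 mM KCl, 4 mM MgCl2, BSA, DTT, yeast tRNA and Tween-20. Apparent Kd is the median of filtered per-cluster curve fits to green signal normalised to red-channel RNA signal and control-cluster median Fmax.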

MS2 coat protein [2] = experiment: apparent Kd, MS2 coat protein; higher = weaker binding; RNA-MaP array; theophylline 2 mM where present
Outline: as §1

[3] = designed as: ON switch for tryptophan, no ligand
[4] = ligand present: tryptophan, designed as: ON switch for tryptophan
[5] = designed as: OFF switch for tryptophan, no ligand
[6] = ligand present: tryptophan, designed as: OFF switch for tryptophan
[7] = designed as: ON switch for theophylline, no ligand
[8] = ligand present: theophylline, designed as: ON switch for theophylline
[9] = designed as: OFF switch for theophylline, no ligand
[10] = ligand present: theophylline, designed as: OFF switch for theophylline

AGUACAUGAGGAUCACCCAUGUGCCGGUAACGAGGACCGGUACGGCCGCCACUCGAUGUACCUCAAUUUGAUUGAGAUAAGAAAA
apparent Kd (MS2 coat protein [1]; [3]): 41 nM | apparent Kd (MS2 coat protein [1]; [4]): 17.4 nM

GCAUCCUAGUCGGCCGCCACUGGUACGAACACCUUCACCCGUGUGCACAUGAGGAUCACCCAUGUUAGGACCGGGACUAGGAUGC
apparent Kd (MS2 coat protein [1]; [3]): 8.2 nM | apparent Kd (MS2 coat protein [1]; [4]): 7.99 nM

AAUGUAUGGCACAUGAGGAUCACCCAUGUGCGAGGACCGGUACGGCCGCCACUCGGUCCUGGGAUCUUACCACUAUACAUUAAUG
apparent Kd (MS2 coat protein [1]; [5]): 10 nM | apparent Kd (MS2 coat protein [1]; [6]): 13.1 nM

AGAUGAGUCACGGCCGCCACUCACUUCAGGUUCACCCUUGGUUAACAUGAGGAUCACCCAUGUGGGAGGACCGGGUGAUGAGCAU
apparent Kd (MS2 coat protein [1]; [5]): 16.2 nM | apparent Kd (MS2 coat protein [1]; [6]): 12.8 nM

AGCAACAAGUCGGCCGCCACUCAUAUUACAUGAGGAUCACCCAUGUUUACAUCAAGGUCAUAAUAGAGGACCGGGACAGUUGCAU
apparent Kd (MS2 coat protein [1]; [3]): 34.1 nM | apparent Kd (MS2 coat protein [1]; [4]): 23.7 nM

CACGAAAGAUCGGCCGCCACUAUUUGAUGUGUUCUUUCACAUGAGGAUCACCCAUGUUCUUUCUUUAGGACCGGGAUUGAGCGUG
apparent Kd (MS2 coat protein [1]; [5]): 99.4 nM | apparent Kd (MS2 coat protein [1]; [6]): 49.5 nM

AAAGCCACUUCGGCCGCCACUACAACAUGAGGAUCACCCAUGUACCUCGUGUACGGUCCGAGGAGUAGGACCGGGAAGUGGUGGA
apparent Kd (MS2 coat protein [1]; [3]): 132 nM | apparent Kd (MS2 coat protein [1]; [4]): 52.8 nM

UCCUGCAGAGCGGCCGCCACUGUAUUGCGUGAGGAUGACCCAACAUGAGGAUCACCCAUGUUGUUUAGGACCGGGCUUGCCACGA
apparent Kd (MS2 coat protein [1]; [5]): 14.2 nM | apparent Kd (MS2 coat protein [1]; [6]): 15.5 nM

ACACAUGAGGAUCACCCAUGUCCAAUAGAUACCAGUGAUACAGUGCACCCUUGGCAGCUGUUACUGAGUAAUGGUUCCCUCGGAA
apparent Kd (MS2 coat protein [2]; [7]): 36.6 nM | apparent Kd (MS2 coat protein [2]; [8]): 46 nM

AAACGUUGCUCAGAUACCAGACAUGAGGAUCACCCAUGUACCAAGGUAACCGAAAGGCAUGUCCCUUGGCAGCUGAGCAACGAAA
apparent Kd (MS2 coat protein [2]; [9]): 12.8 nM | apparent Kd (MS2 coat protein [2]; [10]): 262 nM

AGAUCUUUCGAAAGAAGGAUCUUGUCUGAUACCAGAGACGAAAGUCUCCCUUGGCAGCAGUGCCAACAUGAGGAUCACCCAUGUA
apparent Kd (MS2 coat protein [2]; [7]): 20.1 nM | apparent Kd (MS2 coat protein [2]; [8]): 21.4 nM

GAUAGUUGAAGGGAUACCAGCCUGGACAUGAGGAUCACCCAUGUAGCGUGUUUGAAACUGGGCCCUUGGCAGCCCAUAUUGUGUA
apparent Kd (MS2 coat protein [2]; [7]): 15.9 nM | apparent Kd (MS2 coat protein [2]; [8]): 14.6 nM

AUAACAUGAGGAUCACCCAUGUAAGCAGAUACCAGCUAGGAAACUAGCCCUUGGCAGCUGCAUUCCUCAUGUAGGUAUCUGCUAA
apparent Kd (MS2 coat protein [2]; [9]): 15.8 nM | apparent Kd (MS2 coat protein [2]; [10]): 62.5 nM

GACCUUGCGGGCGCCCGCAAGGUCGCGGAUACCAGCGAGGUCCAUCGCCCUUGGCAGCCGAACAUGAGGAUCACCCAUGUCGGUU
apparent Kd (MS2 coat protein [2]; [7]): 10.9 nM | apparent Kd (MS2 coat protein [2]; [8]): 11.8 nM

AAAGGCGGGCAGGAUACCAGCGCUAACAUGAGGAUCACCCAUGUACAAAUAAUAACAUGGUGCCCUUGGCAGCCUGGGCGUCUGC
apparent Kd (MS2 coat protein [2]; [7]): 56 nM | apparent Kd (MS2 coat protein [2]; [8]): 285 nM

AGAUAACAUGGUUUAAUAAGAUAAACUGAUACCAGUGUAUAUAAUCACCCUUGGCAGCAGCAACAUGAGGAUCACCCAUGUAAUA
apparent Kd (MS2 coat protein [2]; [7]): 17 nM | apparent Kd (MS2 coat protein [2]; [8]): 21.6 nM

ACAUGAGGAUCACCCAUGUGGCGUCUUGAUACCAGACCCGCACUAGUCCCUUGGCAGCAACUACGUGAGGGUCGCCCAUGUGUAG
apparent Kd (MS2 coat protein [2]; [9]): 35.9 nM | apparent Kd (MS2 coat protein [2]; [10]): 46.8 nM

UAUUUUGUGAUGGAUACCAGCAGAGAAAACGUUUAUCCUAACAUGAGGAUCACCCAUGUAUGCCCUUGGCAGCUGUUGUGGGAUA
apparent Kd (MS2 coat protein [2]; [9]): 30.8 nM | apparent Kd (MS2 coat protein [2]; [10]): 36.1 nM

UGACAUUGCUCAGAUACCAGACAUGAGGAUCACCCAUGUACCAAGGUACGAAAAUAACAUGUCCCUUGGCAGCUGAGCAAUGUCU
apparent Kd (MS2 coat protein [2]; [9]): 13.6 nM | apparent Kd (MS2 coat protein [2]; [10]): 251 nM

AAACGUUGCUGCGAUACCAGACAUGAGGAUCACCCAUGUACCAAGAAAACGUACAUAAAUGUCCCUUGGCAGCGCAGCAACGAAA
apparent Kd (MS2 coat protein [2]; [9]): 582 nM | apparent Kd (MS2 coat protein [2]; [10]): 1110 nM

GGUGGGACUUGUGAUACCAGCCUAAUUCGAAUCGAAUUGCACAUGAGGAUCACCCAUGUCGGCCCUUGGCAGCAUGAGUAUUUAU
apparent Kd (MS2 coat protein [2]; [7]): 287 nM | apparent Kd (MS2 coat protein [2]; [8]): 20.4 nM

UAUUUGGUGCGCGAGCGCUGGAUAAUUGAUACCAGUGAAGAAGAGCGCCCUUGGCAGCGAAUCCUAACAUGAGGAUCACCCAUGU
apparent Kd (MS2 coat protein [2]; [7]): 37 nM | apparent Kd (MS2 coat protein [2]; [8]): 42.1 nM

AAACAUUGCUGCGAUACCAGACAUGAGGAUCACCCAUGUACCAAGGUAAGAAAAUAACAUGUCCCUUGGCAGCGCAGCAAUGAAA
apparent Kd (MS2 coat protein [2]; [9]): 16.4 nM | apparent Kd (MS2 coat protein [2]; [10]): 418 nM

UCUUUCUAUUGUGAUACCAGACGUACAUGAGGAUCACCCAUGUUUCAUUCUUGUUUUAAAGUCCCUUGGCAGCACUAUUUGUUCG
apparent Kd (MS2 coat protein [2]; [9]): 16.3 nM | apparent Kd (MS2 coat protein [2]; [10]): 13.2 nM

AGCUCAUAGAGUGAUACCAGACUACAUGAGGAUCACCCAUGUUUCUUUUGGUUAUCAUGUGUCCCUUGGCAGCACAAGAAGAGCA
apparent Kd (MS2 coat protein [2]; [9]): 13.4 nM | apparent Kd (MS2 coat protein [2]; [10]): 114 nM

AUGUCGUUGAAUACAGCGGCAUGGUGUGAUACCAGAAUGAUCAAAUUCCCUUGGCAGCAUCACAUGAGGAUCACCCAUGUUAAGG
apparent Kd (MS2 coat protein [2]; [7]): 38.3 nM | apparent Kd (MS2 coat protein [2]; [8]): 52 nM

CAAAACCUUACAGAUACCAGCACAUGAGGAUCACCCAUGUAUUGGACACUUCGCUCAUCGUGCCCUUGGCAGCUGUGGGACGAGG
apparent Kd (MS2 coat protein [2]; [9]): 78.7 nM | apparent Kd (MS2 coat protein [2]; [10]): 175 nM

AGUCUAUGAAGAGAUACCAGUGAGAGACAUAGACAUGAGGAUCACCCAUGUGACAUGAAGCACCCUUGGCAGCUCAACGAGCUCA
apparent Kd (MS2 coat protein [2]; [7]): 42.8 nM | apparent Kd (MS2 coat protein [2]; [8]): 16.1 nM

AGAGGUGCAACAGAUACCAGUCUACCGUACCUCAGAGAACAUGAGGAUCACCCAUGUAUAGACCCUUGGCAGCUGAUGUUAUUCA
apparent Kd (MS2 coat protein [2]; [9]): 22.3 nM | apparent Kd (MS2 coat protein [2]; [10]): 79 nM

AGCCCUGUGCUAGAUACCAGCUACAUGAGGAUCACCCAUGUGCGUCAGAAAUGACUGUGUAGCCCUUGGCAGCUACUCGCAUGUA
apparent Kd (MS2 coat protein [2]; [9]): 14.5 nM | apparent Kd (MS2 coat protein [2]; [10]): 26 nM

AGCGAUAUGCAUGAUACCAGCUACAUGAGGAUCACCCAUGUGCGUCAGAAAUGACUGUGUAGCCCUUGGCAGCAUAAAGCAUGUA
apparent Kd (MS2 coat protein [2]; [9]): 45.1 nM | apparent Kd (MS2 coat protein [2]; [10]): 87.2 nM

AAGCUGCCAAGAAGGUGAUCCAAAUGUGAUACCAGCUAGGAAACUAGCCCUUGGCAGCACAUGAGGAUCACCCAUGUAAUAAUAA
apparent Kd (MS2 coat protein [2]; [9]): 60.8 nM | apparent Kd (MS2 coat protein [2]; [10]): 182 nM

GAUGAACUAUAUGAUACCAGACAACAUGAGGAUCACCCAUGUGAAAGUCGUCCUCUGCCUGUCCCUUGGCAGCGUAUAGUUUAUC
apparent Kd (MS2 coat protein [2]; [9]): 50.4 nM | apparent Kd (MS2 coat protein [2]; [10]): 168 nM

UGACAUUGCUGCGAUACCAGACAUGAGGAUCACCCAUGUACCAAGGUAACCGAAAGGCAUGUCCCUUGGCAGCGCAGCAAUGUCU
apparent Kd (MS2 coat protein [2]; [9]): 11.5 nM | apparent Kd (MS2 coat protein [2]; [10]): 197 nM

AGCCCUGUACUAGAUACCAGCUACAUGAGGAUCACCCAUGUACGAUAAGACUGUCCAUGUAGCCCUUGGCAGCUGCUCGCAUGUA
apparent Kd (MS2 coat protein [2]; [9]): 30.6 nM | apparent Kd (MS2 coat protein [2]; [10]): 68.8 nM

AAACAUUGCUCAGAUACCAGACAUGAGGAUCACCCAUGUACCAAGGUAAAGAAAUAACGUGUCCCUUGGCAGCUGAGCAAUGAAA
apparent Kd (MS2 coat protein [2]; [9]): 10.2 nM | apparent Kd (MS2 coat protein [2]; [10]): 109 nM

ACGAACUGUAGUGAUACCAGACGUACAUGAGGAUCACCCAUGUUGUAAACAUGGUUAAUAGUCCCUUGGCAGCACAGUUAGUUCG
apparent Kd (MS2 coat protein [2]; [9]): 347 nM | apparent Kd (MS2 coat protein [2]; [10]): 531 nM

UGUAACAUGAGGAUCACCCAUGUGAGUGAUACCAGACUAGUAUUAGUCCCUUGGCAGCACGCUGGGCGAGUGUAUAGUCUAUGCG
apparent Kd (MS2 coat protein [2]; [7]): 85.9 nM | apparent Kd (MS2 coat protein [2]; [8]): 84.9 nM

AGAUGACACAGUGGAUAGCAAGAUGCCGAUACCAGCUAGGAAACUAGCCCUUGGCAGCGGUACAUGAGGAUCACCCAUGUAUCCU
apparent Kd (MS2 coat protein [2]; [9]): 12.2 nM | apparent Kd (MS2 coat protein [2]; [10]): 58.7 nM

AUAAGUAAUGUUACGUGUUUAAUUGCAGAUACCAGACUAUACGUUGUCCCUUGGCAGCUGAAUUACAUGAGGAUCACCCAUGUUG
apparent Kd (MS2 coat protein [2]; [9]): 25.9 nM | apparent Kd (MS2 coat protein [2]; [10]): 25 nM
